From ChEMBL document CHEMBL4257484, “Membrane-active antimicrobial poly(amino-modified alkyl) β-cyclodextrins synthesized via click reactions” (Medchemcomm, 2018)
Converted amounts (≈) assume the structure as drawn. Bridge positions count the residues as written; N and C are the ends. Square brackets hold non-standard residues; d marks the D form. Peptide text beside a SMILES is read from it. * marks the point of attachment. Octanoyl(6-Me) = CCC(C)CCCCC(=O)*; Orn = NCCC[C@H](N)C(=O)O; Dab = NCC[C@H](N)C(=O)O

Columns and labels:
Escherichia coli = experiment: Antibacterial activity against drug-sensitive Escherichia coli K-12 W3110 after 20 hrs by liquid microdilution method; assay type: functional; settings: K-12 substr. W3110, 20 h
How it was run: (§1)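 Two-fold serial dilutions of compound in Mueller–Hinton broth, inoculated with 1 × 10^4 cells and cultured at 37 °C for 20 h in microtiter wells.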

[1] = Hemolytic activity in rabbit RBC at 50 uM after 20 mins relative to control; assay type: ADME, cell-based, Oryctolagus cuniculus, Erythrocyte; settings: rabbit red blood cells (erythrocytes), read-out: Activity
How it was run: (§2)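 Rabbit erythrocytes suspended in 150 mM NaCl/10 mM Hepes-NaOH, pH 7.4, at 0.5% hematocrit (final) and incubated with compound at 37 °C. The table footnote gives 20 min; the methods section gives 30 min. Hemolysis was read as absorbance at 540 nm, with 50 µM lysolecithin defining 100% hemolysis.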

Enterococcus faecalis [2] = experiment: Antibacterial activity against vancomycin-resistant Enterococcus faecalis MS29016 after 18 to 20 hrs by agar dilution method; assay type: functional
How it was run: (§3)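 Agar dilution per CLSI. Overnight broth cultures were diluted 100-fold, and one loopful (about 10^5 to 10^4 CFU) was spotted onto agar plates containing the CD. Growth was scored after 18–20 h at 37 °C. MIC values are in µM.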

Pseudomonas aeruginosa = experiment: Antibacterial activity against drug-sensitive Pseudomonas aeruginosa PAO1 after 20 hrs by liquid microdilution method; assay type: functional; settings: PAO1, 20 h; how it was run: as §1
Streptococcus agalactiae = experiment: Antibacterial activity against drug-resistant Streptococcus agalactiae B1 after 18 to 20 hrs by agar dilution method; assay type: functional; how it was run: as §3
[3] = Lipophilicity, log P of the compound; assay type: physicochemical; settings: octanol/water
Bacillus subtilis = experiment: Antibacterial activity against drug-sensitive Bacillus subtilis 168 after 20 hrs by liquid microdilution method; assay type: functional; settings: subsp. subtilis str. 168, 20 h; how it was run: as §1
[4] = Hemolytic activity in rabbit RBC at 2 uM after 20 mins relative to control; assay type: ADME, cell-based, Oryctolagus cuniculus, Erythrocyte; settings: rabbit red blood cells (erythrocytes), read-out: Activity; how it was run: as §2
[5] = Hemolytic activity in rabbit RBC at 1 uM after 20 mins relative to control; assay type: ADME, cell-based, Oryctolagus cuniculus, Erythrocyte; settings: rabbit red blood cells (erythrocytes), read-out: Activity; how it was run: as §2
[6] = Hemolytic activity in rabbit RBC at 5 uM after 20 mins relative to control; assay type: ADME, cell-based, Oryctolagus cuniculus, Erythrocyte; settings: rabbit red blood cells (erythrocytes), read-out: Activity; how it was run: as §2
Salmonella typhimurium = experiment: Antibacterial activity against drug-sensitive Salmonella typhimurium LT2 after 20 hrs by liquid microdilution method; assay type: functional, Salmonella enterica subsp. enterica serovar Typhimurium; settings: Salmonella enterica, LT2, 20 h; how it was run: as §1
Staphylococcus aureus [7] = experiment: Antibacterial activity against methicillin-sensitive Staphylococcus aureus FDA 209P after 20 hrs by liquid microdilution method; assay type: functional; how it was run: as §1
[8] = Hemolytic activity in rabbit RBC at 10 uM after 20 mins relative to control; assay type: ADME, cell-based, Oryctolagus cuniculus, Erythrocyte; settings: rabbit red blood cells (erythrocytes), read-out: Activity; how it was run: as §2
Enterococcus faecium = experiment: Antibacterial activity against drug-resistant Enterococcus faecium MS29120 after 18 to 20 hrs by agar dilution method; assay type: functional; how it was run: as §3
Staphylococcus aureus [9] = experiment: Antibacterial activity against methicillin-resistant Staphylococcus aureus MS29202 after 18 to 20 hrs by agar dilution method; assay type: functional; how it was run: as §3
[10] = Hemolytic activity in rabbit RBC at 20 uM after 20 mins relative to control; assay type: ADME, cell-based, Oryctolagus cuniculus, Erythrocyte; settings: rabbit red blood cells (erythrocytes), read-out: Activity; how it was run: as §2
Enterococcus faecalis [11] = experiment: Antibacterial activity against drug-resistant Enterococcus faecalis MS29030 after 18 to 20 hrs by agar dilution method; assay type: functional; how it was run: as §3

| SMILES | MIC (Escherichia coli) [µM] | hemolysis at 20 min, 50 µM [1] [%] | MIC (Enterococcus faecalis [2]) [µM] | MIC (Pseudomonas aeruginosa) [µM] | MIC (Streptococcus agalactiae) [µM] | logP [3] | MIC (Bacillus subtilis) [µM] | hemolysis at 20 min, 2 µM [4] [%] | hemolysis at 20 min, 1 µM [5] [%] | hemolysis at 20 min, 5 µM [6] [%] | MIC (Salmonella typhimurium) [µM] | MIC (Staphylococcus aureus [7]) [µM] | hemolysis at 20 min, 10 µM [8] [%] | MIC (Enterococcus faecium) [µM] | MIC (Staphylococcus aureus [9]) [µM] | hemolysis at 20 min, 20 µM [10] [%] | MIC (Enterococcus faecalis [11]) [µM] |
| --- | --- | --- | --- | --- | --- | --- | --- | --- | --- | --- | --- | --- | --- | --- | --- | --- | --- |
| NC(CC1CCCCC1)c1cn(C[C@H]2O[C@@H]3O[C@H]4[C@H](O)[C@@H](O)[C@@H](O[C@H]5[C@H](O)[C@@H](O)[C@@H](O[C@H]6[C@H](O)[C@@H](O)[C@@H](O[C@H]7[C@H](O)[C@@H](O)[C@@H](O[C@H]8[C@H](O)[C@@H](O)[C@@H](O[C@H]9[C@H](O)[C@@H](O)[C@@H](O[C@H]2[C@H](O)[C@H]3O)O[C@@H]9Cn2cc(C(N)CC3CCCCC3)nn2)O[C@@H]8Cn2cc(C(N)CC3CCCCC3)nn2)O[C@@H]7Cn2cc(C(N)CC3CCCCC3)nn2)O[C@@H]6Cn2cc(C(N)CC3CCCCC3)nn2)O[C@@H]5Cn2cc(C(N)CC3CCCCC3)nn2)O[C@@H]4Cn2cc(C(N)CC3CCCCC3)nn2)nn1 (stereo not given in full) | 10 (≈ 23.7 µg/mL) | 118 | 20 (≈ 47.4 µg/mL) | 20 (≈ 47.4 µg/mL) | 20 (≈ 47.4 µg/mL) | -0.35 | 3 (≈ 7.11 µg/mL) | 31 | 13 | 89 | 10 (≈ 23.7 µg/mL) | 10 (≈ 23.7 µg/mL) | 107 | 20 (≈ 47.4 µg/mL) | 20 (≈ 47.4 µg/mL) | 117 | 40 (≈ 94.8 µg/mL) |
| NCCCCCCCc1cn(C[C@H]2O[C@@H]3O[C@H]4[C@H](O)[C@@H](O)[C@@H](O[C@H]5[C@H](O)[C@@H](O)[C@@H](O[C@H]6[C@H](O)[C@@H](O)[C@@H](O[C@H]7[C@H](O)[C@@H](O)[C@@H](O[C@H]8[C@H](O)[C@@H](O)[C@@H](O[C@H]9[C@H](O)[C@@H](O)[C@@H](O[C@H]2[C@H](O)[C@H]3O)O[C@@H]9Cn2cc(CCCCCCCN)nn2)O[C@@H]8Cn2cc(CCCCCCCN)nn2)O[C@@H]7Cn2cc(CCCCCCCN)nn2)O[C@@H]6Cn2cc(CCCCCCCN)nn2)O[C@@H]5Cn2cc(CCCCCCCN)nn2)O[C@@H]4Cn2cc(CCCCCCCN)nn2)nn1 | > 42 | 3 | > 42 | > 42 | 42 (≈ 96 µg/mL) | -0.43 | 5 (≈ 11.4 µg/mL) | 1 | 3 | 4 | > 42 | 3 to 21 (≈ 6.85 to 48 µg/mL) | 3 | 21 (≈ 48 µg/mL) | 42 (≈ 96 µg/mL) | 4 | > 42 |
| O[C@@H]1[C@@H](O)[C@H]2O[C@H]3[C@H](O)[C@@H](O)[C@@H](O[C@H]4[C@H](O)[C@@H](O)[C@@H](O[C@H]5[C@H](O)[C@@H](O)[C@@H](O[C@H]6[C@H](O)[C@@H](O)[C@@H](O[C@H]7[C@H](O)[C@@H](O)[C@@H](O[C@H]8[C@H](O)[C@@H](O)[C@@H](O[C@@H]1[C@@H](Cn1cc(CNCC9CC9)nn1)O2)O[C@@H]8Cn1cc(CNCC2CC2)nn1)O[C@@H]7Cn1cc(CNCC2CC2)nn1)O[C@@H]6Cn1cc(CNCC2CC2)nn1)O[C@@H]5Cn1cc(CNCC2CC2)nn1)O[C@@H]4Cn1cc(CNCC2CC2)nn1)O[C@@H]3Cn1cc(CNCC2CC2)nn1 | > 45 | 0 |  | > 45 |  | -1.4 | > 45 | 0 | 0 | 0 | > 45 | > 45 | 0 |  |  | 0 |  |
| NC(Cc1ccccc1)c1cn(C[C@H]2O[C@@H]3O[C@H]4[C@H](O)[C@@H](O)[C@@H](O[C@H]5[C@H](O)[C@@H](O)[C@@H](O[C@H]6[C@H](O)[C@@H](O)[C@@H](O[C@H]7[C@H](O)[C@@H](O)[C@@H](O[C@H]8[C@H](O)[C@@H](O)[C@@H](O[C@H]9[C@H](O)[C@@H](O)[C@@H](O[C@H]2[C@H](O)[C@H]3O)O[C@@H]9Cn2cc(C(N)Cc3ccccc3)nn2)O[C@@H]8Cn2cc(C(N)Cc3ccccc3)nn2)O[C@@H]7Cn2cc(C(N)Cc3ccccc3)nn2)O[C@@H]6Cn2cc(C(N)Cc3ccccc3)nn2)O[C@@H]5Cn2cc(C(N)Cc3ccccc3)nn2)O[C@@H]4Cn2cc(C(N)Cc3ccccc3)nn2)nn1 (stereo not given in full) | 21 (≈ 48.9 µg/mL) | 4 | > 41 | > 41 | 21 (≈ 48.9 µg/mL) | -0.67 | 5 (≈ 11.6 µg/mL) | 4 | 5 | 3 | > 41 | 21 (≈ 48.9 µg/mL) | 6 | 21 (≈ 48.9 µg/mL) | 41 (≈ 95.4 µg/mL) | 4 | > 41 |
| CCCCCCC(N)c1cn(C[C@H]2O[C@@H]3O[C@H]4[C@H](O)[C@@H](O)[C@@H](O[C@H]5[C@H](O)[C@@H](O)[C@@H](O[C@H]6[C@H](O)[C@@H](O)[C@@H](O[C@H]7[C@H](O)[C@@H](O)[C@@H](O[C@H]8[C@H](O)[C@@H](O)[C@@H](O[C@H]9[C@H](O)[C@@H](O)[C@@H](O[C@H]2[C@H](O)[C@H]3O)O[C@@H]9Cn2cc(C(N)CCCCCC)nn2)O[C@@H]8Cn2cc(C(N)CCCCCC)nn2)O[C@@H]7Cn2cc(C(N)CCCCCC)nn2)O[C@@H]6Cn2cc(C(N)CCCCCC)nn2)O[C@@H]5Cn2cc(C(N)CCCCCC)nn2)O[C@@H]4Cn2cc(C(N)CCCCCC)nn2)nn1 (stereo not given in full) | 10 (≈ 22.8 µg/mL) | 118 | 21 (≈ 48 µg/mL) | 21 (≈ 48 µg/mL) | 10 (≈ 22.8 µg/mL) | -0.18 | 5 (≈ 11.4 µg/mL) | 37 | 10 | 101 | 10 (≈ 22.8 µg/mL) | 3 to 10 (≈ 6.85 to 22.8 µg/mL) | 109 | 21 (≈ 48 µg/mL) | 10 (≈ 22.8 µg/mL) | 113 | 42 (≈ 96 µg/mL) |
| NC(CCc1ccccc1)c1cn(C[C@H]2O[C@@H]3O[C@H]4[C@H](O)[C@@H](O)[C@@H](O[C@H]5[C@H](O)[C@@H](O)[C@@H](O[C@H]6[C@H](O)[C@@H](O)[C@@H](O[C@H]7[C@H](O)[C@@H](O)[C@@H](O[C@H]8[C@H](O)[C@@H](O)[C@@H](O[C@H]9[C@H](O)[C@@H](O)[C@@H](O[C@H]2[C@H](O)[C@H]3O)O[C@@H]9Cn2cc(C(N)CCc3ccccc3)nn2)O[C@@H]8Cn2cc(C(N)CCc3ccccc3)nn2)O[C@@H]7Cn2cc(C(N)CCc3ccccc3)nn2)O[C@@H]6Cn2cc(C(N)CCc3ccccc3)nn2)O[C@@H]5Cn2cc(C(N)CCc3ccccc3)nn2)O[C@@H]4Cn2cc(C(N)CCc3ccccc3)nn2)nn1 (stereo not given in full) | 20 (≈ 48.5 µg/mL) | 113 | 40 (≈ 97 µg/mL) | > 40 | 20 (≈ 48.5 µg/mL) | -0.25 | 5 (≈ 12.1 µg/mL) | 6 | 4 | 17 | > 40 | 20 (≈ 48.5 µg/mL) | 47 | 20 (≈ 48.5 µg/mL) | 20 (≈ 48.5 µg/mL) | 94 | 40 (≈ 97 µg/mL) |
| CC(C)C[C@@H]1NC(=O)[C@H](CCCN)NC(=O)[C@H](C(C)C)NC(=O)[C@@H]2CCCN2C(=O)[C@@H](Cc2ccccc2)NC(=O)[C@H](CC(C)C)NC(=O)[C@H](CCCN)NC(=O)[C@H](C(C)C)NC(=O)[C@@H]2CCCN2C(=O)[C@@H](Cc2ccccc2)NC1=O (cyclo(V[Orn]L[dF]PV[Orn]L[dF]P)) | 28 (≈ 32 µg/mL) |  |  | 56 (≈ 63.9 µg/mL) |  |  |  |  |  |  |  | 7 (≈ 7.99 µg/mL) |  |  |  |  |  |
| CCC(C)CCCCC(=O)N[C@@H](CCN)C(=O)N[C@H](C(=O)N[C@@H](CCN)C(=O)N[C@H]1CCNC(=O)[C@H]([C@@H](C)O)NC(=O)[C@H](CCN)NC(=O)[C@H](CCN)NC(=O)[C@H](CC(C)C)NC(=O)[C@@H](Cc2ccccc2)NC(=O)[C@H](CCN)NC1=O)[C@@H](C)O (stereo not given in full) ({Octanoyl(6-Me)}-[Dab]T[Dab][Dab][Dab][dF]L[Dab][Dab]T; lactam 4-C) | 1 (≈ 1.2 µg/mL) |  |  | 1 (≈ 1.2 µg/mL) |  |  | 6 (≈ 7.22 µg/mL) |  |  |  | 1 (≈ 1.2 µg/mL) | 23 (≈ 27.7 µg/mL) |  |  |  |  |  |
